Here are results for 2 molecules from ChEMBL document CHEMBL4354813, “Design, Synthesis, and Pharmacological Evaluation of Potent Positive Allosteric Modulators of the Glucagon-like Peptide-1 Receptor (GLP-1R)” (J Med Chem, 2020).

For data set [1], the target named is T1, Glucagon-like peptide 1 receptor (Homo sapiens, UniProt P43220). As to the kind of experiment: Positive allosteric modulator activity at human GLP-1R expressed in PSC-HEK293 cells in presence of EC20 level of GLP1(9-36)NH2 incubated for 30 mins by HTRF cAMP assay relative to control. In kind it is functional, cell-based. The procedure, abridged: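 Thaw-and-use PSC-HEK293 cells stably expressing human GLP-1R, 2000 cells/well in HBSS/20 mM HEPES/0.1% BSA with 2 mM IBMX. Enhancer format: compound dose-response plus fixed EC20 GLP1(9-36)NH2. Shift format: GLP1(9-36)NH2 dose-response plus 10 or 3 μM compound. 30 min at room temperature. HTRF cAMP read after 1 h lysis (665/620 nm). EC50 from a 4-parameter logistic fit.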
T1 sequence (P43220 whole entry): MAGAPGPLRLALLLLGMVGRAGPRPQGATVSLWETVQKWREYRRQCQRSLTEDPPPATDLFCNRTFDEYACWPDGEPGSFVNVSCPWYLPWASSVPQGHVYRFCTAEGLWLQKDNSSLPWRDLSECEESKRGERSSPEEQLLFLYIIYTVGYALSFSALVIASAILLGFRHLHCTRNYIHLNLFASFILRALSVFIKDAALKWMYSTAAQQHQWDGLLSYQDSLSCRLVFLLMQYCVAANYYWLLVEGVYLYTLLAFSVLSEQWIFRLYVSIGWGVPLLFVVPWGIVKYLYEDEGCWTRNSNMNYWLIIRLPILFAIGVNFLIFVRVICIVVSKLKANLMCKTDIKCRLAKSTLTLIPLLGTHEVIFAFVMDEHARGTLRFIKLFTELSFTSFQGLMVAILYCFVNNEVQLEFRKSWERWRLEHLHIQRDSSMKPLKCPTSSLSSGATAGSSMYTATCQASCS
On the technique in general: In TR-FRET formats the signal depends on donor and acceptor labels being close together.

Data set [2] concerns the target T2, Glucagon-like peptide 1 receptor (Mus musculus) (UniProt O35659).
T2 sequence (whole entry): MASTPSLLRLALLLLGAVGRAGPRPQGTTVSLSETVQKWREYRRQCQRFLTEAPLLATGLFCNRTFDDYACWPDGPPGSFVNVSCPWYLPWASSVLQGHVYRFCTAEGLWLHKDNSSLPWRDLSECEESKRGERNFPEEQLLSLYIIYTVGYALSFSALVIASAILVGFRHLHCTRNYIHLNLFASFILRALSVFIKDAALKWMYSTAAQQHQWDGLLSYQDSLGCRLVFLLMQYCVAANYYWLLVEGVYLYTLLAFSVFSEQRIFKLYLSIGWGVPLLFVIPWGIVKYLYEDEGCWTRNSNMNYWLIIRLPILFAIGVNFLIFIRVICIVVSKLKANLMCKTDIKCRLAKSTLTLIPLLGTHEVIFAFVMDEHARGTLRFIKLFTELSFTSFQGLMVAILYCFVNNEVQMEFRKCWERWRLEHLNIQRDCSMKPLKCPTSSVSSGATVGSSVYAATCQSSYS
As to the kind of experiment: Positive allosteric modulator activity at GLP-1R in mouse MIN6-c4 cells assessed as effect on glucose-mediated increase in intracellular Ca2+ level by FLIPR assay relative to control. Format: functional, cell-based.

For data set [3], the target named is T1, Glucagon-like peptide 1 receptor. As to the kind of experiment: Activity at human GLP-1R expressed in PSC-HEK293 cells incubated for 30 mins by HTRF cAMP assay. Format: functional, cell-based.
The target in data set [4] is T3, Gastric inhibitory polypeptide receptor (Homo sapiens) (UniProt P48546).
T3 sequence (whole entry): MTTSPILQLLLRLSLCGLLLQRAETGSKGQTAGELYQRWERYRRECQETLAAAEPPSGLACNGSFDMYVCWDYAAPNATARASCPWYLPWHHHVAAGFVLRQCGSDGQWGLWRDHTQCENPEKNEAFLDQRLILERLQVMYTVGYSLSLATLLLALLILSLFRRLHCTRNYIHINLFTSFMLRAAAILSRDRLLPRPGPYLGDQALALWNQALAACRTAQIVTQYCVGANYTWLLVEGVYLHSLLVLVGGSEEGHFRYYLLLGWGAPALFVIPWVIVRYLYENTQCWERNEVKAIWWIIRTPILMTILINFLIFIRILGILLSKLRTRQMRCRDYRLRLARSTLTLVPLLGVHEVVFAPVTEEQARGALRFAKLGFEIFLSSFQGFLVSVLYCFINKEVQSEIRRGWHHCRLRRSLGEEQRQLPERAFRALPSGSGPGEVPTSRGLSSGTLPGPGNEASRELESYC
As to the kind of experiment: Activity at human GIPR expressed in PSC-HEK293 cells incubated for 30 mins by HTRF cAMP assay. Format: functional, cell-based.

Data set [5] in a line: Efflux ratio in human Caco2/TC7 cells at pH 7.4 in presence of 0.5% BSA. Format: ADME, cell-based. Particulars: Caco-2, pH 7.4. In outline: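 Efflux in Caco-2/TC7 cells under isocratic conditions, pH 7.4 and 0.5% BSA in both compartments, compound 2 µM, with and without cyclosporine A as efflux inhibitor; LC-MS/MS analysis.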
On the technique in general: Passage across Caco-2 layers is used to estimate intestinal permeability.

The test system of data set [6] is Mus musculus. As to the kind of experiment: Suppression of blood glucose concentration in ob/ob C57Bl/6J mouse model of T2DM at 30 mg/kg, po in absence of OATP/MRP2 inhibitor rifampicin and/or GLP1(9-36)NH2 by oral glucose-tolerance test. In kind it is functional, organism-based. The procedure, abridged: (§1)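 Male ob/ob mice aged 10–11 weeks, n=7, randomised on blood glucose and fasted overnight. Rifampicin 60 mg/kg p.o. 2.5 h before the oGTT, compound 30 mg/kg p.o. 1 h before, GLP1(9-36)NH2 i.p. 15 min before, each given as indicated. Glucose 2 g/kg orally. Tail-vein glucose by glucometer at 0, 15, 30, 60 and 90 min.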

In data set [7] the test system is Mus musculus. As to the kind of experiment: Suppression of blood glucose concentration in ob/ob C57Bl/6J mouse model of T2DM at 30 mg/kg, po dosed 1 hrs before test and treated with 60 mg/kg, po OATP/MRP2 inhibitor rifampicin 2.5 hrs prior to oral glucose-tolerance test. Format: functional, organism-based. In outline:
as §1

Data set [8] is described as follows: Lipophilicity, logD of the compound at pH 7.4 at 25 degC. The following applies: buffer. In kind it is physicochemical.
Data set [9] in a line: Chemical stability in pH 1.1 buffer. In kind it is physicochemical.
The nature of data set [10]: Chemical stability in pH 7.4 buffer. Format: physicochemical.
Data set [11] in a line: Oral bioavailability in C57Bl6 mouse at 10 mg/kg administered as single dose measured up to 24 hrs ESI-LC/MS-MS analysis. Format: ADME, organism-based. Particulars: in vivo. In outline:
(§2)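 Single dose of compound: 3 mg/kg i.v. in solution (75% water : 25% of 75% Glycoferol/25% Cremophor) or 10 mg/kg p.o. as wet-milled suspension (0.6% methylcellulose, 0.5% Tween 80 in water); male Wistar rats n=3 per route, female C57Bl6 mice n=24 per route. Plasma sampled 0.25–24 h (p.o.), 0.083–24 h (i.v.); heparinized plasma, acetonitrile precipitation, ESI-LC/MS-MS (LOQ 1 ng/mL rat, 5 ng/mL mouse); noncompartmental analysis, linear trapezoidal.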

The nature of data set [12]: Cmax in Wistar rat at 10 mg/kg, po administered as single dose measured up to 24 hrs ESI-LC/MS-MS analysis. Format: ADME, organism-based. Also on record: dose 10 mg/kg, route oral. Particulars: in vivo. In outline:
as §2

Data set [13] can be described thus: AUClast in Wistar rat at 10 mg/kg, po administered as single dose measured up to 24 hrs ESI-LC/MS-MS analysis. Format: ADME, organism-based. Also on record: dose 10 mg/kg, time < 24 hr, route oral. Particulars: in vivo. The procedure, abridged: as §2
Data set [14] has as its target Vasoactive intestinal polypeptide receptor 2 (Homo sapiens) (UniProt P41587). As to the kind of experiment: Activity at human VIPR expressed in PSC-HEK293 cells incubated for 30 mins by HTRF cAMP assay.
The species named for data set [15] is Rattus norvegicus. As to the kind of experiment: Inhibition of GLP1(9-36)NH2-mediated glucose-stimulated insulin secretion in dispersed rat pancreatic islets at 10 uM incubated for 2 hrs by ELISA. In kind it is functional. In outline:
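Dispersed islets from male Sprague Dawley rats (collagenase digestion, Histopaque purification, Accutase dispersal, cultured up to 4 days). Pre-incubated 1 h in Krebs-Ringer with 5.6 mM glucose, then 2 h at 37 °C with 15 mM glucose, ±10 nM GLP1(9-36)NH2, ±compound 10 µM, DMSO vehicle; insulin by HTRF ELISA as % of total, n-fold vs control; N≥9.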
For orientation: ELISA stands for enzyme-linked immunosorbent assay.

In data set [16] the test system is Pancreatic islet. As to the kind of experiment: Inhibition of GLP1(9-36)NH2-mediated glucose-stimulated insulin secretion in dispersed GLP-1(-/-) mouse pancreatic islets at 10 uM incubated for 2 hrs by ELISA. In kind it is functional, cell-based.

A word on the Emax: it is the greatest response seen or fitted, relative to the assay's reference. A word on the efflux ratio: it is the permeability from basolateral to apical divided by that in the opposite direction, in the common usage. In general, logD refers to the decadic logarithm of the distribution of all forms, ionised or not, between an organic phase and buffer at a given pH. In general, bioavailability refers to dose-corrected exposure relative to a reference, in per cent. The low end stands for poor availability, the high end for good availability. What is called Cmax is the maximum level reached in the sampled fluid or tissue.

The source made the active and inactive calls. No cut-off for these calls is given here.

Vasoactive intestinal polypeptide receptor 2 (Homo sapiens), sequence (P41587 whole entry, looked up): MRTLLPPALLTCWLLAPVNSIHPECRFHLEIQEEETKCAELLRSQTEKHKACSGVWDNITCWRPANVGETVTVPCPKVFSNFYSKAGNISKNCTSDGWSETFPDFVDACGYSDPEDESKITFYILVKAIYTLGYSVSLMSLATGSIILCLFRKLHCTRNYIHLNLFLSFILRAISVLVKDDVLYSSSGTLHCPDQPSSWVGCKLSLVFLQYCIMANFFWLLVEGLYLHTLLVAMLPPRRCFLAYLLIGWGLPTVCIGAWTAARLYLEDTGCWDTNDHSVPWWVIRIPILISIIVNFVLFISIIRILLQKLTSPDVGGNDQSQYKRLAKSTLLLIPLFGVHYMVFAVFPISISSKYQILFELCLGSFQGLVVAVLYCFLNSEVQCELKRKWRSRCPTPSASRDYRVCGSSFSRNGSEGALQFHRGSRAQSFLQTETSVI

As to `CC(C)(C)OC(=O)n1c2c(c3ccccc31)C[C@H]1C(=O)N3C[C@@H](CC(=O)O)C[C@H]3[C@@H]2N1C(=O)CC1CCC(F)(F)CC1`, the Emax in data set [1] was 100%. The fold change (FC) in data set [2] turned out to be 1.2. Also, the result in [3], in [4], in data set [6], in data set [7] and in [14] was inactive. Further, the efflux ratio in data set [5] was found to be 247. This molecule also displayed a logD in data set [8] of 1.7. The Stability is recorded as 98% in data set [9] and 99% in [10]. The bioavailability in data set [11] is 7.2%. Also, the concentration in [12] peaked (Cmax) at 106 ng/mL. The AUClast in data set [13] was 110 ng·h/mL.

With `CC(O)CCN1C[C@H]2c3c(c4ccccc4n3C(=O)OC(C)(C)C)C[C@@H](C1=O)N2C(=O)CC1CCC(F)(F)CC1` (stereo partly specified), in data set [1], the Emax came to 100%. In addition, in [2], the fold change (FC) worked out at 0.9. Also, the outcome in [3], in data set [4] and in data set [14] was inactive. The inhibition result in data set [15] and in [16] was “Active” each time.
